Series [1] is described as follows: Toxicity after oral administration of 50 mg/kg dose in rats; ++ means 50% of the animals exhibiting toxicity. In kind it is organism-based. The arrangement: dose 50 mg/kg, route oral. As to conditions: rat, in vivo. The procedure, abridged:
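Rats dosed orally with compound dissolved or suspended in 0.5% methylcellulose (0.04 mL per 10 g body weight). Anticonvulsant protection (MES or scMet) and toxicity scored at 15 min, 30 min, 1 h, 2 h and 4 h after dosing. Graded in steps of 25% of animals protected or showing toxicity.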

Series [2] deals with Mus musculus. Kind of series: Anti convulsant activity administered intra peritoneally to mouse for subcutaneous metrazol test at 4 hr after the drug administered with dose of 100 mg/kg; 0/1= No of animals protected /No of animals tested. In kind it is functional.
Series [3] in a line: Anti convulsant activity administered intra peritoneally to mouse for toxicity at 4 hr with dose of 30 mg/kg; 0/2= No of animals exhibiting toxicity /No of animals tested. The note with it: in vivo, ip. It is filed as organism-based. The arrangement: dose 30 mg/kg.
In series [4] the test system is Mus musculus. Kind of series: Anti convulsant activity administered intra peritoneally to mouse at maximal electroshock test at 4 hr after the drug administered with dose of 30 mg/kg; 0/1= No of animals protected /No of animals tested. In kind it is functional. For orientation: In the maximal electroshock model the usual endpoint is tonic extension of the hind limbs.

For series [5], the system named is Mus musculus. The series is described as follows: Anti convulsant activity administered intra peritoneally to mouse for subcutaneous metrazol test at 4 hr with dose of 300 mg/kg; 0/1= No of animals protected /No of animals tested. It is filed as functional.
Series [6] has as its system Rattus norvegicus. The series is described as follows: Anticonvulsant activity after oral administration of 30 mg/kg dose after 4 hr in rats; - means 25% of the animal protected. It is filed as functional, organism-based. The arrangement: dose 30 mg/kg.
Series [7] can be described thus: Anti convulsant activity administered intra peritoneally to mouse for toxicity at 0.5 hr with dose of 300 mg/kg; 4/4= No of animals exhibiting toxicity /No of animals tested. As to conditions: in vivo, ip. The arrangement: dose 300 mg/kg. It is filed as organism-based.
The subject of series [8] is Mus musculus. The series is described as follows: Anti convulsant activity administered intra peritoneally to mouse at maximal electroshock test at 0.5 hr after the drug administered with dose of 300 mg/kg; 1/1= No of animals protected /No of animals tested. In kind it is functional.
Series [9] deals with Mus musculus. Kind of series: Anti convulsant activity administered intra peritoneally to mouse at maximal electroshock test at 0.5 hr after the drug administered with dose of 100 mg/kg; 0/3= No of animals protected /No of animals tested. In kind it is functional.
The nature of series [10]: Anti convulsant activity administered intra peritoneally to mouse for toxicity at 4 hr with dose of 300 mg/kg; 2/2= No of animals exhibiting toxicity /No of animals tested. In kind it is organism-based. Set-up: dose 300 mg/kg. The note with it: in vivo, ip.
Series [11] in a line: Anti convulsant activity administered intra peritoneally to mouse for toxicity at 4 hr with dose of 100 mg/kg; 0/4= No of animals exhibiting toxicity /No of animals tested. In kind it is organism-based. The arrangement: dose 100 mg/kg. The note with it: in vivo, ip.
Series [12] is described as follows: Anti convulsant activity administered intra peritoneally to mouse for toxicity at 0.5 hr with dose of 30 mg/kg; 0/4= No of animals exhibiting toxicity /No of animals tested. In kind it is organism-based. The arrangement: dose 30 mg/kg. The note with it: in vivo, ip.
In series [13] the test system is Mus musculus. The series is described as follows: Anti convulsant activity administered intra peritoneally to mouse at maximal electroshock test at 4 hr after the drug administered with dose of 100 mg/kg; 0/3= No of animals protected /No of animals tested. It is filed as functional.
The test system of series [14] is Mus musculus. The series is described as follows: Anti convulsant activity administered intra peritoneally to mouse at maximal electroshock test at 0.5 h after the drug administered with dose of 30 mg/kg; 0/1= No of animals protected /No of animals tested. In kind it is functional.
Series [15] concerns Mus musculus. Kind of series: Anti convulsant activity administered intra peritoneally to mouse for subcutaneous metrazol test at 4 hr after the drug administered with dose of 30 mg/kg; 0/1= No of animals protected /No of animals tested. It is filed as functional. The note with it: route intraperitoneal.
Series [16] in a line: Anti convulsant activity administered intra peritoneally to mouse for toxicity at 0.5 hr with dose of 100 mg/kg; 0/8= No of animals exhibiting toxicity /No of animals tested. The note with it: in vivo, ip. Set-up: dose 100 mg/kg. It is filed as organism-based.
For series [17], the system named is Rattus norvegicus. Kind of series: Anticonvulsant activity after oral administration of 223 mg/kg dose after 1 hr in rats; ++++ means 100% of the animals protected. In kind it is functional, organism-based. Set-up: dose 223 mg/kg. The procedure, abridged:
(§1)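 Oral dosing of rats at a single dose, compound dissolved or suspended in 0.5% methylcellulose. Protection in the MES or scMet test checked 15 min, 30 min, 1 h, 2 h and 4 h after dosing. Scored as 25/50/75/100% of animals protected (+ to ++++), – for none.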

For series [18], the system named is Mus musculus. The series is described as follows: Anti convulsant activity administered intra peritoneally to mouse for subcutaneous metrazol test at 0.5 hr with dose of 100 mg/kg; 0/1= No of animals protected /No of animals tested. In kind it is functional.
For series [19], the system named is Mus musculus. The series is described as follows: Anti convulsant activity administered intra peritoneally to mouse for subcutaneous metrazol test at 0.5 h with dose of 300 mg/kg; 0/1= No of animals protected /No of animals tested. In kind it is functional.
Series [20] relates to Mus musculus. Kind of series: Anti convulsant activity administered intra peritoneally to mouse for subcutaneous metrazol test at 0.5 hr with dose of 30 mg/kg; 0/1= No of animals protected /No of animals tested. In kind it is functional.
For series [21], the system named is Mus musculus. The series is described as follows: Anti convulsant activity administered intra peritoneally to mouse at maximal electroshock test at 4 hr after the drug administered with dose of 300 mg/kg; 1/1= No of animals protected /No of animals tested. In kind it is functional.
Series [22] concerns Rattus norvegicus. The series is described as follows: Anticonvulsant activity after oral administration of 30 mg/kg dose after 4 hr in rats; + means 25% of the animals protected. The arrangement: dose 30 mg/kg. In kind it is functional, organism-based. The procedure, abridged: as §1
Series [23] is described as follows: Anti convulsant activity administered intra peritoneally to mouse for toxicity at 4 hr with dose of 100 mg/kg; 1/4= No of animals exhibiting toxicity /No of animals tested. In kind it is organism-based. The note with it: in vivo, ip. Set-up: dose 100 mg/kg.
Series [24] can be described thus: Anti convulsant activity administered intra peritoneally to mouse for toxicity at 4 hr with dose of 300 mg/kg; 1/4= No of animals exhibiting toxicity /No of animals tested. As to conditions: in vivo, ip. The arrangement: dose 300 mg/kg. In kind it is organism-based.
A short description of series [25]: Anti convulsant activity administered intra peritoneally to mouse for toxicity at 0.5 hr with dose of 300 mg/kg; 2/4= No of animals exhibiting toxicity /No of animals tested. It is filed as organism-based. The arrangement: dose 300 mg/kg. The note with it: in vivo, ip.
For series [26], the system named is Mus musculus. Kind of series: Anti convulsant activity administered intra peritoneally to mouse for toxicity at 4 hr with dose of 30 mg/kg; 0/3= No of animals exhibiting toxicity /No of animals tested. In kind it is functional.

Consider `CCNC(=O)C1C(C)(C)C1(C)C`, for which the Toxicity was 50% of the animals exhibiting toxicity in series [1]; 0 in series [3]; 4 in series [7]; 2 in [10]; 0 in series [11]; 0 in series [12]. For the same molecule, the Toxicity in series [16] was 0. The Activity with Mus musculus [2] was 0; with Mus musculus [4], 0; with Mus musculus [5], 0; with Rattus norvegicus [6] it was 100% of the animals protected; with Mus musculus [8] it was 1; with Mus musculus [9], 0. Moreover, the Activity with Mus musculus [13] was 0; with Mus musculus [14] it was 0; in the series on Mus musculus [15] it was 0; in the series on Rattus norvegicus [17] it was 100% of the animals protected; with Mus musculus [18], 0; in the series with Mus musculus [19] it was 1. The Activity with Mus musculus [20] is recorded as 0; with Mus musculus [21] it was 1.
As for `CC1(C)C(C(=O)NN)C1(C)C`, the Activity with Mus musculus [2] was 0; in the series with Mus musculus [4], 0; in the series with Rattus norvegicus [22], 25% of the animals protected; with Mus musculus [5], 0; in the series on Mus musculus [8], 1; in the series with Mus musculus [13] it was 0. In addition, the Activity in the series with Mus musculus [14], with Mus musculus [15], with Mus musculus [19], in the series with Mus musculus [26] and in the series with Mus musculus [20] was 0 throughout. The Toxicity in series [3] was found to be 0; in series [23], 1; in series [24], 1; in series [25], 2; in series [12], 0; in series [16] it was 0.

Source of the values: ChEMBL document CHEMBL1138683 (J Med Chem, 2004).
